18 compounds from ChEMBL document CHEMBL3593224, “Design, synthesis and biological evaluation of a novel series of peripheral-selective noradrenaline reuptake inhibitor” (Bioorg Med Chem, 2015) can be followed below.

Structures are written as SMILES. Activity calls are given as the source filed them. The rule behind the calls is not given here. Some results are limits rather than exact numbers.

The target of series [1] is Sodium-dependent dopamine transporter (Homo sapiens, UniProt Q01959). As to the kind of experiment: Inhibition of human DAT expressed in CHOK1 cells incubated for 60 mins by [3H]-dopamine uptake assay. The series is classed as cell-based, CHO-K1. In short, it runs like this: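 CHO cells stably expressing human DAT, grown in Ham/F12 with 10% FBS, seeded 3 × 10^5 cells/mL and cultured overnight. Compound added in buffer (NaCl, KCl, KH2PO4, MgSO4, 10 mM HEPES, CaCl2, glucose, 0.5% BSA), then [3H]-dopamine (200 nM stock, with 10 µM cold dopamine stock); 60 min uptake, PBS wash, scintillation count. 100 µM nomifensine as 100% inhibition; IC50 with 95% CI, n=2.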
Chain of Sodium-dependent dopamine transporter (Q01959 whole entry): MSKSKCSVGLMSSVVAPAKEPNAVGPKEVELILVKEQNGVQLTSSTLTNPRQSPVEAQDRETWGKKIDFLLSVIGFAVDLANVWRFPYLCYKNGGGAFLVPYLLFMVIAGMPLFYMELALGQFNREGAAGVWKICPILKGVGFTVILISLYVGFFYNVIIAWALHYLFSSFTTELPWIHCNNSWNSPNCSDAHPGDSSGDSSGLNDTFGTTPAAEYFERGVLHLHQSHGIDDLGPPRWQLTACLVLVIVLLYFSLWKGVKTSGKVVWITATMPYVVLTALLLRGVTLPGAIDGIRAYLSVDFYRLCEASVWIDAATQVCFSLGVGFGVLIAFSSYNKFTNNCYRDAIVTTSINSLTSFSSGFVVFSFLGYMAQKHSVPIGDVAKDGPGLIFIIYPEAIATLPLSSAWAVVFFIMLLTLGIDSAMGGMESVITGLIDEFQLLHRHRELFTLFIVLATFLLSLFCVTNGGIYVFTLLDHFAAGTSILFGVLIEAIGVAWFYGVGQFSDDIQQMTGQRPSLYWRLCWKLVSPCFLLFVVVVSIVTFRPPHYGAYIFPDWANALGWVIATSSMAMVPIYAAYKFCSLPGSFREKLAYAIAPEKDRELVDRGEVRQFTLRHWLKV

Series [2] concerns the target Sodium-dependent noradrenaline transporter (Homo sapiens, UniProt P23975). As to the kind of experiment: Inhibition of human NET expressed in CHOK1 cells incubated for 45 mins by [3H]-norepinephrine uptake assay. The series is classed as cell-based, CHO-K1. A digest of the protocol:
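Human NET stably expressed in CHO cells (Ham/F12, 10% FBS), seeded 3 × 10^5 cells/mL, overnight culture. In HEPES-buffered salt/glucose buffer with 0.5% BSA, compound then [3H]-norepinephrine (diluted to 200 nM before addition) added; uptake 45 min, two PBS washes, scintillation counting. 10 µM desipramine taken as 100% inhibition; IC50 and 95% confidence interval from n=2.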

Series [3] is filed under the species Homo sapiens. As to the kind of experiment: Selectivity index, ratio of IC50 for human DAT to IC50 for human NET. A digest of the protocol: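 Ratio of IC50s from two [3H]-uptake assays in CHO cells stably expressing human DAT or NET, seeded overnight in HEPES-buffered saline with glucose and 0.5% BSA. Radioligand added from 200 nM dilutions. DAT: [3H]-dopamine plus cold dopamine (10 µM dilution), 60 min. NET: [3H]-norepinephrine, 45 min. Washed, scintillation counted; IC50 with 95% CI, n=2.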

Series [4] concerns Rattus norvegicus. Put plainly: In-vivo occupancy at NET in Sprague-Dawley rat brain cortex at 3 mg/kg, iv by [3H]-nisoxetine […] assay. The series is classed as functional. A digest of the protocol:
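Female Sprague-Dawley rats under urethane anaesthesia (i.p.) got compound i.v. The left cortex was removed 20 min later and homogenised in Tris-Cl pH 7.5/NaCl/KCl buffer. Membranes at 4 mg/mL protein were incubated 1 h at room temperature with [3H]-nisoxetine (25 nmol/L solution), with desipramine for nonspecific binding. Filtered on GF/B; occupancy taken against vehicle specific binding (100%).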

Series [5] deals with Sodium-dependent serotonin transporter (Homo sapiens, UniProt P31645). Put plainly: Inhibition of human SERT expressed in CHOK1 cells incubated for 20 mins by [3H]-5-hydroxytryptamine uptake assay. The format is cell-based, CHO-K1. In short, it runs like this:
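CHO cells stably expressing human SERT, cultured in Ham/F12 plus 10% FBS, plated 3 × 10^5 cells/mL overnight. Buffer: 126 mM NaCl, 10 mM HEPES, glucose, 0.5% BSA; compound added at 10× then diluted, followed by [3H]-5-HT (200 nM stock). After 20 min, buffer removed, cells washed twice with PBS, radioactivity counted; IC50 and 95% CI from two experiments.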

The species entered for series [6] is Homo sapiens. As to the kind of experiment: Selectivity index, ratio of IC50 for human SERT to IC50 for human NET. A digest of the protocol: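 Ratio of IC50s from two [3H]-uptake assays in CHO cells (SERT or human NET expressing), seeded overnight in HEPES-buffered saline with glucose and 0.5% BSA. Radioligand added from 200 nM dilutions. SERT: [3H]-5-hydroxytryptamine, 20 min. NET: [3H]-norepinephrine, 45 min. Washed, scintillation counted; IC50 with 95% CI, n=2.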

A further series addresses hERG (KCNH2) (Homo sapiens, UniProt Q12809). As to the kind of experiment: Inhibition of human ERG at 10 uM.
Series [7] concerns Rattus norvegicus. As to the kind of experiment: Increase in urethral resistance in rat assessed as increase in leak point pressure at 0.3 to 3 mg/kg, iv measured 30 mins post dose by Evans blue dye based assay. The format is functional, organism-based. Conditions: Urethra.
A further series has as its target CYP2D6 (Homo sapiens, UniProt P10635). Put plainly: Inhibition of CYP2D6 (unknown origin) at 10 uM. The format is ADME.
The subject of series [8] is Rattus norvegicus. As to the kind of experiment: Increase in urethral resistance in rat assessed as increase in leak point pressure at 1 to 10 mg/kg, sc measured 30 mins post dose by Evans blue dye based assay. Conditions: Urethra. The series is classed as functional, organism-based.

Chain of Sodium-dependent noradrenaline transporter (P23975 whole entry): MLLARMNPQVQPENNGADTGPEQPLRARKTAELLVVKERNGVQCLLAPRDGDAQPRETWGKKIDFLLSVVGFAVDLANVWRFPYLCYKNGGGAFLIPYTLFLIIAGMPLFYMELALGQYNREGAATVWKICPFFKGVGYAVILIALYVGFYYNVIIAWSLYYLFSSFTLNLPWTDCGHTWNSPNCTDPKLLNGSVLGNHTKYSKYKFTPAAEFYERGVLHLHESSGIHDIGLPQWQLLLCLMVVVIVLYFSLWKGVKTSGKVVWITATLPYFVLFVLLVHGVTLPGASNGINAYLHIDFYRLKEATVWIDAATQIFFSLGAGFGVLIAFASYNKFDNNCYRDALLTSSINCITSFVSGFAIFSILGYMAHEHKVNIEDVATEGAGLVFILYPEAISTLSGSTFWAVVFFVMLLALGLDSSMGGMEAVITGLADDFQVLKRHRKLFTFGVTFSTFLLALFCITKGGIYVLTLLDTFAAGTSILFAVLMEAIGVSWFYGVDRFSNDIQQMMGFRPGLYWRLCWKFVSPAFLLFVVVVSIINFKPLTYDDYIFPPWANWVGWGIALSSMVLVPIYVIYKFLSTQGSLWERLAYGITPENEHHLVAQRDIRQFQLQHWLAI
Chain of CYP2D6 (P10635 whole entry): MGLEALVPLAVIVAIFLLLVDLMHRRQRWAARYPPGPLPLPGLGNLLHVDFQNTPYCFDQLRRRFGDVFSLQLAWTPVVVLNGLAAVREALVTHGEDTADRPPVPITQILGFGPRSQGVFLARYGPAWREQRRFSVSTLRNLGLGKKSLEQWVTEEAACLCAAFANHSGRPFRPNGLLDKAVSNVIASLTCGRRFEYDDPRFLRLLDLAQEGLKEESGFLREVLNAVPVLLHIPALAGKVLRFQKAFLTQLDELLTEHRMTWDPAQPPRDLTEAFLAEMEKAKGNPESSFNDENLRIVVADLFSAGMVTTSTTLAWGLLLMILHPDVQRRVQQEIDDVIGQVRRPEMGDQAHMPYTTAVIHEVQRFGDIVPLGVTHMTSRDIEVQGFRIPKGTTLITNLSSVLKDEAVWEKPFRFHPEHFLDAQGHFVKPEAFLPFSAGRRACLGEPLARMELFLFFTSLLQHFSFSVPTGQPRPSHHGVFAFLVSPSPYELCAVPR
Chain of Sodium-dependent serotonin transporter (P31645 whole entry): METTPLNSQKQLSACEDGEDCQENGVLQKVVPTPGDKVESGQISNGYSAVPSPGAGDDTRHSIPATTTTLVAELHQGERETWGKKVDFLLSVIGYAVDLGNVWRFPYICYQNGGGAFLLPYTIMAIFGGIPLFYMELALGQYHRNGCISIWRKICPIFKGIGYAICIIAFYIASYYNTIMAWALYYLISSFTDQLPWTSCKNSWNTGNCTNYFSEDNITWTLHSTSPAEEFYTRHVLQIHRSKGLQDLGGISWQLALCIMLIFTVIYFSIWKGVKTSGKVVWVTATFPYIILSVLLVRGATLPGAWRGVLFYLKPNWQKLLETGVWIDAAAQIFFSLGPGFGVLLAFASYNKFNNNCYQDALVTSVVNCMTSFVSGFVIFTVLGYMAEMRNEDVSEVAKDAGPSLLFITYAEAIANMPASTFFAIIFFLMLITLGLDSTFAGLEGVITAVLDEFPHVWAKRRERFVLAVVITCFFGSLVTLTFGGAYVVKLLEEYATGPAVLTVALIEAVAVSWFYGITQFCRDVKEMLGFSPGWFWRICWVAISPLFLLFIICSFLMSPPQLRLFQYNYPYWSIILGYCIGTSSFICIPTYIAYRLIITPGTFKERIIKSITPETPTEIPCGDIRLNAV
Chain of hERG (KCNH2) (Q12809 whole entry): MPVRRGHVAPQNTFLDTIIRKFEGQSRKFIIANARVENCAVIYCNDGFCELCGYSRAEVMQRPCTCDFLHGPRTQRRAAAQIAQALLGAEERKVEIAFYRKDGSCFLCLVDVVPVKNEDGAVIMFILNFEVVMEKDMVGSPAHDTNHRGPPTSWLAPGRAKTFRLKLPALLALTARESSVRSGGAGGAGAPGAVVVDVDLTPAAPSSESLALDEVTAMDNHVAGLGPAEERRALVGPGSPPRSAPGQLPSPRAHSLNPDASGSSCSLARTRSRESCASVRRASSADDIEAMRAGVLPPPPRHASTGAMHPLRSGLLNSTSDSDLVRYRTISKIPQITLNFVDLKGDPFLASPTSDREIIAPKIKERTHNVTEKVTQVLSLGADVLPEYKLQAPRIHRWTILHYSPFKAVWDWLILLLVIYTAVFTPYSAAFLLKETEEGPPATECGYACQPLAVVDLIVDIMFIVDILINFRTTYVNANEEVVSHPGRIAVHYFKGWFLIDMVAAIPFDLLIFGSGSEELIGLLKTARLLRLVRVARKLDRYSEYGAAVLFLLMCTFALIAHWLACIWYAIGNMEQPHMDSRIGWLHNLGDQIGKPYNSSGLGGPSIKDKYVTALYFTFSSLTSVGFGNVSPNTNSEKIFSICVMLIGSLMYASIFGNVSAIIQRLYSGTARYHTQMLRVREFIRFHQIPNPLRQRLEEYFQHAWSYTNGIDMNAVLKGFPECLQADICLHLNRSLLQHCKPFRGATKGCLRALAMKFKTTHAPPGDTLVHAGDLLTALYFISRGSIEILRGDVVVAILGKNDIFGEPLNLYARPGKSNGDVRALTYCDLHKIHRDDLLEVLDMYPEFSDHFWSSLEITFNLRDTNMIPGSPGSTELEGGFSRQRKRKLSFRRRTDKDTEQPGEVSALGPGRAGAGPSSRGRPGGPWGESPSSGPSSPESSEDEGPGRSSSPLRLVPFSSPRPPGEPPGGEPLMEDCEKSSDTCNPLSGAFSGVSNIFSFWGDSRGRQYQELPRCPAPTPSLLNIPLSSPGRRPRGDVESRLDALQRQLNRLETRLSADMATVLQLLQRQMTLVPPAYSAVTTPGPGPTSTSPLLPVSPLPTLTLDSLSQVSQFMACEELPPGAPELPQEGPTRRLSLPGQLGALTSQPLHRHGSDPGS

The term IC50 denotes the midpoint of a concentration-inhibition curve. Lower therefore signals higher potency. Take `CC(=O)NC[C@@H]1CNCCO[C@H]1c1ccc(Cl)c(F)c1.Cl`: the IC50 in series [1] was > 1 µM; in series [2], 0.0023 µM; in series [5], > 1 µM. For the same compound, the Ratio IC50 in the series listed under Homo sapiens [3] and in the series listed under Homo sapiens [6] was > 440 in each case. Besides, the Occ with Rattus norvegicus [4] is listed as -2.8%.
Usually inhibition stands for how much of the control response was suppressed. The low end stands for a response near the control, the high end for a response far below the control. For the compound `CC(=O)NC[C@@H]1CNCCO[C@H]1c1ccc(Cl)c(Cl)c1.O=C(O)/C=C/C(=O)O`, on hERG (KCNH2), the inhibition at 10 µM was 15%. For the same compound, in the series with Rattus norvegicus [7], the Activity entry is “Dose-dependent effect”. Further, the IC50 is 1.5 µM in series [1], 0.00033 µM in series [2] and 0.15 µM in [5]. Also, the Ratio IC50 amounted to 4400 in the series filed under Homo sapiens [3] and 450 in the series filed under Homo sapiens [6]. For the same compound, in the series on Rattus norvegicus [4], the Occ is reported as -14%.
Turning to `CNC(=O)[C@@H]1CNCCO[C@H]1c1ccc(Cl)c(Cl)c1`, the IC50 in [1] was > 1 µM; in series [2], 0.012 µM; in series [5] it was > 1 µM. In addition, the Ratio IC50 in the series listed under Homo sapiens [3] and in the series listed under Homo sapiens [6] was > 83 in each case.
In turn, `OCC1(c2ccc(Cl)c(Cl)c2)CCNCCO1` (racemic) yielded an inhibition at 10 µM against CYP2D6 of 19%. In addition, the concentration for half-maximal inhibition (IC50) was > 10 µM in series [1], 0.017 µM in series [2] and 0.2 µM in series [5]. Further, the results for the Ratio IC50 in the series filed under Homo sapiens [3] and in the series filed under Homo sapiens [6] were > 590 and 12, respectively.
On to `CC(=O)NC[C@@H]1CNCCO[C@H]1c1ccc(F)c(Cl)c1.O=C(O)/C=C/C(=O)O`, for which the IC50 was > 1 µM in series [1], 0.013 µM in series [2] and > 1 µM in [5]. Further, the Ratio IC50 in the series listed under Homo sapiens [3] and in the series filed under Homo sapiens [6] was > 76 throughout. Moreover, in the series on Rattus norvegicus [4], the Occ was determined as 1.7%.
As for `CC(=O)NC[C@@H]1CNCCO[C@H]1c1ccc(Cl)c(C)c1`, the IC50 in series [1] was > 1 µM; in series [2], 0.0033 µM; in [5], 0.48 µM. In addition, the Ratio IC50 in the series filed under Homo sapiens [3] was > 300; in the series filed under Homo sapiens [6], 150.
In turn, `OC[C@]1(c2ccc(Cl)c(Cl)c2)CCNCCO1` showed an inhibition at 10 µM at CYP2D6 of 21%. The IC50 in [1] was > 10 µM; in [2], 0.7 µM; in series [5], 0.33 µM. Further, the Ratio IC50 was > 14 in the series listed under Homo sapiens [3] and 0.47 in the series listed under Homo sapiens [6].
Turning to `OC[C@@]1(c2ccc(Cl)c(Cl)c2)CCNCCO1`, 10 µM produced 23% inhibition against CYP2D6. The results for the IC50 in series [1], in [2] and in [5] were > 10 µM, 0.0056 µM and 0.2 µM, respectively. Also, the results for the Ratio IC50 in the series filed under Homo sapiens [3] and in the series filed under Homo sapiens [6] were > 1800 and 35, respectively.
Consider `OC[C@H]1CNCCO[C@H]1c1ccc(Cl)c(Cl)c1`, for which testing at 10 µM against CYP2D6 gave an inhibition of 47%. Besides, the IC50 in [1] was > 1 µM; in series [2], 0.006 µM; in series [5] it was 0.12 µM. In addition, the Ratio IC50 in the series filed under Homo sapiens [3] was > 170; in the series filed under Homo sapiens [6] it was 20.
Regarding `CN(C)C(=O)[C@@H]1CNCCO[C@H]1c1ccc(Cl)c(Cl)c1.Cl`, the values for the 50% inhibitory concentration (IC50) in series [1], in [2] and in series [5] were 0.07 µM, 0.00077 µM and 0.35 µM, respectively. The Ratio IC50 was determined as 91 in the series filed under Homo sapiens [3] and 460 in the series listed under Homo sapiens [6]. Further, the Occ in the series on Rattus norvegicus [4] stood at 68%.
On CYP2D6, `OC[C@@H]1CNCCO[C@@H]1c1ccc(Cl)c(Cl)c1` gave an inhibition at 10 µM of 58%. Also, the IC50 in [1] is > 1 µM; in series [2], 0.0085 µM; in [5] it was 0.011 µM. Besides, the Ratio IC50 in the series listed under Homo sapiens [3] was > 120; in the series listed under Homo sapiens [6], 1.3.
Take `OCC1(c2ccc(Cl)c(Cl)c2)CCCNCC1` (racemic): at 10 µM the inhibition at CYP2D6 was 44%. The IC50 is > 1 µM in [1], 0.0021 µM in series [2] and 0.035 µM in [5]. Also, the results for the Ratio IC50 in the series filed under Homo sapiens [3] and in the series filed under Homo sapiens [6] were > 480 and 17, respectively.
As to `Cl.OC[C@@H]1CNCCO[C@H]1c1ccc(Cl)c(Cl)c1`, the inhibition at 10 µM against CYP2D6 is 34%. The IC50 in [1] is 3.1 µM; in series [2], 0.002 µM; in series [5], 0.097 µM. Further, the Ratio IC50 in the series filed under Homo sapiens [3] came out at 1800; in the series filed under Homo sapiens [6] it was 50. Further, the Occ in the series with Rattus norvegicus [4] stood at 68%.
Regarding `NC(=O)[C@@H]1CNCCO[C@H]1c1ccc(Cl)c(Cl)c1`, the IC50 in [1] was > 10 µM; in series [2] it was 0.052 µM; in series [5], 0.78 µM. Further, the Ratio IC50 in the series listed under Homo sapiens [3] is > 190; in the series listed under Homo sapiens [6], 15.
On to `OC[C@H]1CNCCO[C@@H]1c1ccc(Cl)c(Cl)c1`, for which, at CYP2D6, the inhibition at 10 µM was 45%. Moreover, the IC50 came to 1.4 µM in series [1], 0.0058 µM in series [2] and 0.036 µM in series [5]. The Ratio IC50 was determined as 230 in the series listed under Homo sapiens [3] and 6.1 in the series listed under Homo sapiens [6].
In the case of `CCOc1ccccc1O[C@@H](c1ccccc1)[C@@H]1CNCCO1`, the outcome in the series on Rattus norvegicus [8] was Active.
With `CC(=O)NCC[C@@H]1CNCCO[C@H]1c1ccc(Cl)c(Cl)c1`, the IC50 is > 1 µM in series [1], 0.0058 µM in series [2] and 0.2 µM in series [5]. The Ratio IC50 in the series listed under Homo sapiens [3] was > 170; in the series listed under Homo sapiens [6], 35.
On the same counts, the results for `CC(=O)NC[C@@H]1CNCCO[C@H]1c1ccc(C)c(Cl)c1` are > 1 µM, 0.0034 µM, 0.68 µM, > 300 and 200.
